According to paper PMC4064470 (Journal of medicinal chemistry, 2013):

What was measured:
recombinant mouse VAP-1 = target: T1, recombinant mouse VAP-1 (Mus musculus, UniProt O70423); test: In vitro inhibition of recombinant mouse VAP-1 activity; format: biochemical; details: control compound; mouse VAP-1 in Figure 1
T1 sequence (O70423 1-765): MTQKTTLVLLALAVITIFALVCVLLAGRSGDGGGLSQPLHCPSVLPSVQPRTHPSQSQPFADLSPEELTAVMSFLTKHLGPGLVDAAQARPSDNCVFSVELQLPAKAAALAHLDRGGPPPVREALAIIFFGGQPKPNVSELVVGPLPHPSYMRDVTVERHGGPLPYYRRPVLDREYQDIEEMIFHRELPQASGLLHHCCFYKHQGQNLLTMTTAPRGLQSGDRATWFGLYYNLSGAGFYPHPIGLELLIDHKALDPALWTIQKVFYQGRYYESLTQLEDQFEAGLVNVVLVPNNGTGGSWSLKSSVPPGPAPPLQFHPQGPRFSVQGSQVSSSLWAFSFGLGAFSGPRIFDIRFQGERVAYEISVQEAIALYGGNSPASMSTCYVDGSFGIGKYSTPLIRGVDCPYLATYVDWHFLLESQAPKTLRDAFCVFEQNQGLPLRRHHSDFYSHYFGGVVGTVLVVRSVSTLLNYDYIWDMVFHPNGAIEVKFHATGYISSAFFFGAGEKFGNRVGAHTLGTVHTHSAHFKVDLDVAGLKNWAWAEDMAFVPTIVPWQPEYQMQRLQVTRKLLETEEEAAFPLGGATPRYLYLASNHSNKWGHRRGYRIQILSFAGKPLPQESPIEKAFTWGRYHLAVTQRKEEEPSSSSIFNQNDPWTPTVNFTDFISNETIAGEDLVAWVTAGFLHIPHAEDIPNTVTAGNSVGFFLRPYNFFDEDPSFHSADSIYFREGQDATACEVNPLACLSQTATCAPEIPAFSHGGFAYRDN
Summary of the method: (§1)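 Enzyme source was lysate of CHO cells stably transfected with VAP-1 (native CHO has negligible activity), dosed to give 0.6 A490/h. Test compound (1 nM–50 μM) was preincubated 30 min at 37 °C with 0.2 M potassium phosphate pH 7.6, 1 mM 2,4-dichlorophenol, 500 μM 4-aminoantipyrine and 4 U/ml HRP. Then 1 mM benzylamine (final) was added for 1 h at 37 °C and A490 read. Percent inhibition was background-corrected and IC50 fitted, from two to six experiments.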

recombinant human VAP-1 = target: T2, recombinant human VAP-1 (Homo sapiens, UniProt Q16853); test: In vitro inhibition of recombinant human VAP-1 activity; format: biochemical; details: control compound
T2 sequence (Q16853 1-763): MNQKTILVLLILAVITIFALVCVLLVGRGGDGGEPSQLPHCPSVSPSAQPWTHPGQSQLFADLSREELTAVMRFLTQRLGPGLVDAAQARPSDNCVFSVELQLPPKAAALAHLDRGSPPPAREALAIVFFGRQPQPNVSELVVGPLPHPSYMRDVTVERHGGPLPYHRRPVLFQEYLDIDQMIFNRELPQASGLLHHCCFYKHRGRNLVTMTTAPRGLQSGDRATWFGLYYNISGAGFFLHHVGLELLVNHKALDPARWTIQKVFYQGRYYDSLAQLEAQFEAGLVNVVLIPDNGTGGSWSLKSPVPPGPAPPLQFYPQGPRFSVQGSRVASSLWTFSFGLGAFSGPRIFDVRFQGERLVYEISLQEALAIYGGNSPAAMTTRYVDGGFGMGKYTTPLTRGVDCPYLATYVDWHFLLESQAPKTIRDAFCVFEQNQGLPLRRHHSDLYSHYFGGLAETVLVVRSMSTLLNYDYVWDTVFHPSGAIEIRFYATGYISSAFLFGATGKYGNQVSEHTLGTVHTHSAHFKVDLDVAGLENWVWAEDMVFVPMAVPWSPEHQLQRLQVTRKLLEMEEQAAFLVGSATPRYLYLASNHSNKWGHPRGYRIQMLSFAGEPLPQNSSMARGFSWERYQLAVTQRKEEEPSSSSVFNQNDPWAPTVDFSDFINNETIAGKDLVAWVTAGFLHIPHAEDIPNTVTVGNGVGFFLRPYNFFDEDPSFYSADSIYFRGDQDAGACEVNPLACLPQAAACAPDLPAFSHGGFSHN
Summary of the method: as §1

## CN(N)[C@H](c1ccccc1)[C@@H](O)c1ccccc1.O=C(O)C(O)C(O)C(=O)O [Compound 11d, (1S,2R)-2-(1-methylhydrazino)-1,2-diphenylethanol (S,S)-tartrate salt]
Recombinant mouse VAP-1
  inhibition of rodent VAP-1 (in words): inhibits
Recombinant human VAP-1
  inhibition of human VAP-1 (in words): inhibits
